Assay results from different studies.
Protocols differ between the studies behind these lines.
Target: Cholinesterase (BCHE, Homo sapiens, UniProt P06276)
Read-out: enzyme activity
Mode: inhibitor

Compound	test	IC50
COc1ccc(OC)c(C=NNC(=O)c2cc(-c3cn(C)c4ccccc34)on2)c1		> 100000 nM
COc1ccc(/C=N/n2c(-c3cc([N+](=O)[O-])c[nH]3)n[nH]c2=S)cc1	Ellman	26200 nM
COc1ccc(S(=O)(=O)Oc2ccc(C=NNC(=O)c3ccc(F)cc3)cc2)cc1	Ellman	83.6 nM
Cn1cc(-c2cc(C(=O)NN=Cc3ccccc3Cl)no2)c2ccccc21		> 100000 nM
C#CCN(C)CCCCOc1cccc(CN(C)c2c3c(nc4ccccc24)CCCC3)c1	Ellman	370 nM
O=[N+]([O-])c1c[nH]c(-c2n[nH]c(=S)n2/N=C/c2ccc(F)c(O)c2)c1	Ellman	9700 nM
C#CCN(C)CCCCCOCc1ccc(CN(C)c2c3c(nc4ccc(C)cc24)CCCC3)cc1	Ellman	1120 nM
Cn1cc(-c2cc(C(=O)NN=Cc3ccncc3)no2)c2ccccc21		> 100000 nM
O=[N+]([O-])c1c[nH]c(-c2n[nH]c(=S)n2/N=C/c2ccc(F)c([N+](=O)[O-])c2)c1	Ellman	16100 nM
CSc1ccc(C=NNC(=O)c2cc(-c3cn(C)c4ccccc34)on2)cc1		> 100000 nM
C#CCN(C)CCCCOCc1ccc(CN(C)c2c3c(nc4ccccc24)CCCC3)cc1	Ellman	1470 nM
COc1ccc(S(=O)(=O)Oc2ccccc2C=NNC(=O)c2ccc(F)cc2)cc1	Ellman	114 nM
Cn1cc(-c2cc(C(=O)NN=Cc3ccccc3)no2)c2ccccc21		> 100000 nM
O=[N+]([O-])c1c[nH]c(-c2n[nH]c(=S)n2/N=C/c2ccc(Br)c(Cl)c2)c1	Ellman	23100 nM
C#CCN(C)CCCCCOCc1ccc(CN(C)c2c3c(nc4ccccc24)CCCC3)cc1	Ellman	610 nM
O=[N+]([O-])c1c[nH]c(-c2n[nH]c(=S)n2/N=C/c2ccc(F)cc2)c1	Ellman	9100 nM
COc1ccc(S(=O)(=O)Oc2cc(OC)ccc2C=NNC(=O)c2ccc(F)cc2)cc1	Ellman	113 nM
C#CCN(C)CCCCCCCOc1cccc(CN(C)c2c3c(nc4ccccc24)CCCC3)c1	Ellman	310 nM
CCN(CC)c1ccc(C=NNC(=O)c2ccc(F)cc2)c(OS(=O)(=O)c2ccc(OC)cc2)c1	Ellman	97.2 nM
C#CCN(C)CCCCCCOCc1ccc(CN(C)c2c3c(nc4ccccc24)CCCC3)cc1	Ellman	430 nM
O=[N+]([O-])c1c[nH]c(-c2n[nH]c(=S)n2/N=C/c2c(O)cc(O)cc2O)c1	Ellman	6800 nM
COc1ccccc1C=NNC(=O)c1cc(-c2cn(C)c3ccccc23)on1		> 100000 nM
